# From ChEMBL document CHEMBL4330067, “Synthesis and mechanistic studies of diketo acids and their bioisosteres as potential antibacterial agents” (Eur J Med Chem, 2019)
# The source made the active and inactive calls. The calls are words filed in the database; no cut-off is given here.
# Assays:
# Escherichia coli [1] = assay: Synergistic antibacterial activity against Escherichia coli MRC17 assessed as ciprofloxacin MIC at 16 to 1024 ug/mL after 18 hrs by checkerboard method; type: functional; settings: MRC17, 18 h
# Procedure, shortened: (§1)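 Checkerboard combination with ciprofloxacin in Mueller-Hinton broth: compound 1024 to 16 µg/mL crossed with ciprofloxacin 128 to 2 µg/mL. Inoculum 5×10⁵ CFU/mL suspension, 18 h at 37 °C. Fractional inhibitory concentration index derived from the combination.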
# Klebsiella pneumoniae = assay: Antibacterial activity against Klebsiella pneumoniae ATCC 700603 after 24 hrs by broth dilution assay; type: functional; settings: Klebsiella pneumoniae, 700603, 24 h
# Procedure, shortened: (§2)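 Broth dilution per NCCLS in nutrient broth, serial dilutions 1000 to 7.8 µg/mL, DMSO below 4% final. Inoculum approx. 2.5×10⁶ cells/mL, 37 °C with shaking at 150 rpm for 24 h. MIC taken as the lowest concentration with no visible growth. Ciprofloxacin served as positive control.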
# Escherichia coli [2] = assay: Synergistic antibacterial activity against Escherichia coli MRC17 after 18 hrs in presence of ciprofloxacin by checkerboard method; type: functional; settings: MRC17, 18 h; procedure, shortened: as §1
# [3] = Inhibition of Mycobacterium tuberculosis methionine aminopeptidase 1C using Met-AMC as substrate by Dixon method
# Escherichia coli [4] = assay: Synergistic antibacterial activity against Escherichia coli MRA11 assessed as ciprofloxacin MIC at 16 to 1024 ug/mL after 18 hrs by checkerboard method; type: functional; settings: MRA11, 18 h; procedure, shortened: as §1
# Escherichia coli [5] = assay: Synergistic antibacterial activity against Escherichia coli MRAE33 assessed as ciprofloxacin MIC at 16 to 1024 ug/mL after 18 hrs by checkerboard method; type: functional; settings: MRAE33, 18 h; procedure, shortened: as §1
# Streptococcus pneumoniae [6] = assay: Antibacterial activity against Streptococcus pneumoniae MTCC 655 after 24 hrs by broth dilution assay; type: functional; settings: MTCC 655, 24 h; procedure, shortened: as §2
# [7] = Inhibition of Enterococcus faecalis methionine aminopeptidase 1A using Met-AMC as substrate by Dixon method
# Procedure, shortened: (§3)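 Purified MetAP at 4 µM in 50 mM HEPES with 150 mM KCl and CoCl2 at 3 molar equivalents of enzyme. pH 7.5 for SpMetAP1a and EfMetAP1a, pH 8.0 for HsMetAP1b. Substrate L-Met-AMC at 50, 100 and 150 µM. Compounds (10 mM DMSO stocks) tested over 1 to 120 µM for % inhibition; Ki by Dixon method.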
# Escherichia coli [8] = assay: Antibacterial activity against Escherichia coli MRAE33 after overnight incubation; type: functional
# Procedure, shortened: (§4)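 Multidrug-resistant E. coli isolates in Luria broth, test range 8 to 1024 µg/mL (ciprofloxacin 0.49 to 63.3 µg/mL). Inoculum 10 µL of a 1000-fold diluted 0.1 OD600 culture, incubated overnight at 37 °C. OD read at 600 nm. % inhibition = (a−b)/a×100, with media and compound-colour blanks subtracted.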
# Escherichia coli [9] = assay: Synergistic antibacterial activity against Escherichia coli MRAE33 after 18 hrs in presence of ciprofloxacin by checkerboard method; type: functional; settings: MRAE33, 18 h; procedure, shortened: as §1
# Salmonella typhimurium = assay: Antibacterial activity against Salmonella typhimurium MTCC 3224 after 24 hrs by broth dilution assay; type: functional, Salmonella enterica subsp. enterica serovar Typhimurium; settings: Salmonella enterica, MTCC 3224, 24 h; procedure, shortened: as §2
# Escherichia coli [10] = assay: Antibacterial activity against Escherichia coli MRAE32 at 512 ug/mL after 24 hrs by broth dilution assay relative to control; type: functional; procedure, shortened: as §4
# Escherichia coli [11] = assay: Synergistic antibacterial activity against Escherichia coli MRC17 assessed as fractional inhibitory concentration index after 18 hrs in presence of ciprofloxacin by checkerboard method; type: functional
# Procedure, shortened: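 Checkerboard combination against MDR E. coli. Test agent gradient 1024–16 µg/mL crossed with ciprofloxacin 128–2 µg/mL in Mueller-Hinton broth. Wells were inoculated with a 5 × 10⁵ CFU/mL suspension and incubated 18 h at 37 °C. Interaction was expressed as the fractional inhibitory concentration index (FICI).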
# Escherichia coli [12] = assay: Antibacterial activity against Escherichia coli MRC17 at 512 ug/mL after 24 hrs by broth dilution assay relative to control; type: functional; procedure, shortened: as §4
# Escherichia coli [13] = assay: Antibacterial activity against Escherichia coli MROB11 after overnight incubation; type: functional; procedure, shortened: as §4
# CHO [14] = assay: Cytotoxicity against CHO cells at 50 ug/mL after 48 hrs by MTT assay; type: cell-based, Cricetulus griseus; settings: chinese hamster
# Procedure, shortened: (§5)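 MTT assay: cells maintained in DMEM with 10% FBS and penicillin/streptomycin at 37 °C, 5% CO2. Seeded at approx. 2×10⁴ cells/well, 24 h before treatment, then exposed to 10 to 400 µg/mL for 48 h at 37 °C. MTT (5 mg/mL stock in PBS) added for 4 h, formazan dissolved in DMSO, A570 read. Triplicate wells; viability given relative to untreated cells.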
# Escherichia coli [15] = assay: Antibacterial activity against Escherichia coli MRAE26 after overnight incubation; type: functional; procedure, shortened: as §4
# Escherichia coli [16] = assay: Antibacterial activity against Escherichia coli ATCC 25922 after 24 hrs by broth dilution assay; type: functional; settings: ATCC 25922, 24 h; procedure, shortened: as §2
# Enterococcus faecalis [17] = assay: Inhibition of Enterococcus faecalis methionine aminopeptidase 1A at 100 uM using Met-AMC as substrate relative to control; procedure, shortened: as §3
# Escherichia coli [18] = assay: Antibacterial activity against Escherichia coli MRC17 after overnight incubation; type: functional; procedure, shortened: as §4
# Escherichia coli [19] = assay: Synergistic antibacterial activity against Escherichia coli MRA11 after 18 hrs in presence of ciprofloxacin by checkerboard method; type: functional; settings: MRA11, 18 h; procedure, shortened: as §1
# [20] = Inhibition of Streptococcus pneumoniae methionine aminopeptidase 1A using Met-AMC as substrate by Dixon method; procedure, shortened: as §3
# Escherichia coli [21] = assay: Synergistic antibacterial activity against Escherichia coli MRAE33 assessed as fractional inhibitory concentration index after 18 hrs in presence of ciprofloxacin by checkerboard method; type: functional; procedure, shortened: as §1
# [22] = test system: Mycobacterium tuberculosis; assay: Inhibition of Mycobacterium tuberculosis methionine aminopeptidase 1C at 100 uM using Met-AMC as substrate relative to control
# Procedure, shortened: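 Purified MtMetAP1c (4 µM) in 50 mM Hepes pH 7.5 with 150 mM KCl and CoCl2 at three molar equivalents of enzyme. Substrate was L-Met-AMC at 50, 100 or 150 µM. Compounds came from 10 mM DMSO stocks. Percent inhibition was taken against the uninhibited control.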
# [23] = Inhibition of human methionine aminopeptidase 1B using Met-AMC as substrate by Dixon method; procedure, shortened: as §3
# Escherichia coli [24] = assay: Antibacterial activity against Escherichia coli MRC24 after overnight incubation; type: functional; procedure, shortened: as §4
# CHO [25] = assay: Cytotoxicity against CHO cells at 300 ug/mL after 48 hrs by MTT assay; type: cell-based, Cricetulus griseus; settings: chinese hamster; procedure, shortened: as §5
# Homo sapiens = species: Homo sapiens; assay: Inhibition of human methionine aminopeptidase 1B at 100 uM using Met-AMC as substrate relative to control; procedure, shortened: as §3
# Enterococcus faecalis [26] = assay: Antibacterial activity against Enterococcus faecalis MTCC 439 after 24 hrs by broth dilution assay; type: functional; settings: MTCC 439, 24 h; procedure, shortened: as §2
# Escherichia coli [27] = assay: Antibacterial activity against Escherichia coli MRC24 at 512 ug/mL after 24 hrs by broth dilution assay relative to control; type: functional; procedure, shortened: as §4
# Escherichia coli [28] = assay: Antibacterial activity against Escherichia coli MRAE44 at 1024 ug/mL after 24 hrs by broth dilution assay; type: functional, organism-based; procedure, shortened: as §4
# Escherichia coli [29] = assay: Antibacterial activity against Escherichia coli MRAE44 after overnight incubation; type: functional; procedure, shortened: as §4
# Streptococcus pneumoniae [30] = assay: Inhibition of Streptococcus pneumoniae methionine aminopeptidase 1A at 100 uM using Met-AMC as substrate relative to control; procedure, shortened: as §3
# Escherichia coli [31] = assay: Antibacterial activity against Escherichia coli MRAE32 after overnight incubation; type: functional; procedure, shortened: as §4
# [32] = Cytotoxicity against CHO cells assessed as cell viability at 100 ug/mL after 48 hrs by MTT assay relative to control; type: cell-based, Cricetulus griseus; settings: chinese hamster, read-out: Activity; procedure, shortened: as §5
# Pseudomonas aeruginosa = assay: Antibacterial activity against Pseudomonas aeruginosa MTCC 2453 after 24 hrs by broth dilution assay; type: functional; settings: MTCC 2453, 24 h; procedure, shortened: as §2
# Escherichia coli [33] = assay: Antibacterial activity against Escherichia coli MRA11 at 512 ug/mL after 24 hrs by broth dilution assay relative to control; type: functional; procedure, shortened: as §4
# Escherichia coli [34] = assay: Antibacterial activity against Escherichia coli MRAE33 at 1024 ug/mL after 24 hrs by broth dilution assay relative to control; type: functional; procedure, shortened: as §4
# Escherichia coli [35] = assay: Synergistic antibacterial activity against Escherichia coli MRA11 assessed as fractional inhibitory concentration index after 18 hrs in presence of ciprofloxacin by checkerboard method; type: functional; procedure, shortened: as §1
# Escherichia coli [36] = assay: Antibacterial activity against Escherichia coli MRA11 after overnight incubation; type: functional; procedure, shortened: as §4
# Escherichia coli [37] = assay: Antibacterial activity against Escherichia coli MRAE26 at 1024 ug/mL after 24 hrs by broth dilution assay relative to control; type: functional; procedure, shortened: as §4
# Escherichia coli [38] = assay: Antibacterial activity against Escherichia coli MROB11 at 512 ug/mL after 24 hrs by broth dilution assay relative to control; type: functional; procedure, shortened: as §4
compound,measurement,setting,value
COC(=O)[C@@H](C)NC(=O)/C(O)=C/C(=O)c1oc2ccc(Br)cc2c1C,MIC,Escherichia coli [1],64 µg/mL
same,MIC,Klebsiella pneumoniae,500 µg/mL
same,MIC,Escherichia coli [2],1020 µg/mL
same,Ki,[3],17.6 µM
same,MIC,Escherichia coli [4],128 µg/mL
same,MIC,Escherichia coli [5],2 µg/mL
same,MIC,Streptococcus pneumoniae [6],62.5 µg/mL
same,Ki,[7],10.4 µM
same,ICmax,Escherichia coli [8],512 µg/mL
same,MIC,"Escherichia coli [8]; Escherichia coli, MRAE33",1020 µg/mL
same,MIC,Escherichia coli [9],16 µg/mL
same,MIC,Salmonella typhimurium,500 µg/mL
same,Activity,Escherichia coli [10],88%
same,fractional inhibitory concentration index (FICI),Escherichia coli [11],1.5
same,Activity,Escherichia coli [12],60%
same,ICmax,Escherichia coli [13],512 µg/mL
same,Activity,CHO [14],Non-Toxic
same,ICmax,Escherichia coli [15],1024 µg/mL
same,MIC,Escherichia coli [16],62.5 µg/mL
same,inhibition,Enterococcus faecalis [17],93.9%
same,ICmax,Escherichia coli [18],512 µg/mL
same,MIC,"Escherichia coli [18]; Escherichia coli, MRC17",1020 µg/mL
same,MIC,Escherichia coli [19],1020 µg/mL
same,Ki,[20],8.78 µM
same,fractional inhibitory concentration index (FICI),Escherichia coli [21],1.0156
same,inhibition,[22],99.6%
same,Ki,[23],22.1 µM
same,ICmax,Escherichia coli [24],512 µg/mL
same,Activity,CHO [25],Toxic
same,inhibition,Homo sapiens,89.1%
same,MIC,Enterococcus faecalis [26],31.2 µg/mL
same,Activity,Escherichia coli [27],76%
same,Activity,Escherichia coli [28],Active
same,ICmax,Escherichia coli [29],1024 µg/mL
same,inhibition,Streptococcus pneumoniae [30],97.4%
same,ICmax,Escherichia coli [31],512 µg/mL
same,"viability at 48 h, 100 ug/mL",[32],50%
same,MIC,Pseudomonas aeruginosa,125 µg/mL
same,Activity,Escherichia coli [33],65%
same,Activity,Escherichia coli [34],50%
same,fractional inhibitory concentration index (FICI),Escherichia coli [35],2
same,ICmax,Escherichia coli [36],512 µg/mL
same,MIC,"Escherichia coli [36]; Escherichia coli, MRA11",1020 µg/mL
same,Activity,Escherichia coli [37],54%
same,Activity,Escherichia coli [38],87%
